Reference: ChEMBL document CHEMBL3616436, “Synthesis, cytotoxicity and antimicrobial activity of thiourea derivatives incorporating 3-(trifluoromethyl)phenyl moiety” (Eur J Med Chem, 2015)
In brackets after ≈: the same amount, converted by molar mass. Activity calls are given as the source filed them. The calls are words filed in the database; no cut-off is given here.

Assays:
[1] = Antiviral activity against Bovine viral diarrhea virus 1-NADL ATCC VR-534 infected in MDBK cells assessed as protection against virus-induced cytopathogenicity after 3 to 4 days by MTT assay; type: functional, cell-based; conditions: Bovine viral diarrhea virus isolates and strains, ATCC VR-534, MDBK
Procedure, shortened: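 Cells seeded in 96-well plates (BHK 5x10^4, MDBK 3x10^4 cells/well), grown overnight to confluence, infected at m.o.i. 0.01 (BHK for Reo-1, MDBK for BVDV); serial compound dilutions in maintenance medium with 0.5% inactivated FBS added after 1 h; viability by MTT after 3–4 days at 37°C; EC50 for 50% protection by linear regression.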

[2] = Cytotoxicity against BHK cells assessed as cell viability after 48 to 96 hrs by MTT assay; type: cell-based, Mesocricetus auratus; conditions: hamster
[3] = Cytotoxicity against African green monkey Vero 76 cells assessed as cell viability after 48 to 96 hrs by crystal violet staining; type: cell-based; conditions: chlorocebus sabaeus
[4] = test system: Coxsackievirus B5; experiment: Antiviral activity against Human coxsackievirus B5 ATCC VR-29 infected in African green monkey Vero 76 cells assessed as reduction of virus-plaque formation after 3 days by crystal violet staining; type: functional, organism-based; conditions: Enterovirus B, ATCC VR-29, Vero, 72 h
Procedure, shortened: (§1)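 Plaque reduction: Vero-76 at 2x10^5 cells/well grown to confluent monolayers, infected 2 h at 50–100 PFU/well; after removing unadsorbed virus, overlay of D-MEM, 1% inactivated FBS, 0.75% methylcellulose with or without serial compound dilutions; 3 days at 37°C, fixed and stained with crystal violet in 50% ethanol, plaques counted; EC50 by linear regression.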

[5] = test system: Poliovirus 1; experiment: Antiviral activity against Poliovirus type 1 ATCC VR-1562 infected in African green monkey Vero 76 cells assessed as reduction of virus-plaque formation after 2 days by crystal violet staining; type: functional, organism-based; conditions: Enterovirus C, ATCC VR-1562, Vero, 48 h
[6] = test system: Human alphaherpesvirus 1; experiment: Antiviral activity against Human herpesvirus 1 KOS ATCC VR-1493 infected in African green monkey Vero 76 cells assessed as reduction of virus-plaque formation after 3 days by crystal violet staining; type: functional, organism-based; conditions: Human alphaherpesvirus 1, KOS ATCC VR1493, Vero, 72 h; procedure, shortened: as §1
[7] = test system: Staphylococcus aureus; experiment: Antimicrobial activity against Staphylococcus aureus NCTC 4163 at 400 ug after 18 hrs by disc-diffusion method; type: functional; conditions: NCTC 4163, 18 h, read-out: IZ
Procedure, shortened: (§2)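 Disc diffusion on Mueller-Hinton II agar per CLSI; 9 mm paper discs loaded with 400 µg compound from DMSO solution, dried, placed on agar; growth inhibition zone diameter read after 18 h at 35°C.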

[8] = test system: Staphylococcus aureus; experiment: Antimicrobial activity against Staphylococcus aureus ATCC 25923 at 400 ug after 18 hrs by disc-diffusion method; type: functional; conditions: ATCC 25923, 18 h, read-out: IZ; procedure, shortened: as §2
[9] = test system: Staphylococcus aureus; experiment: Antimicrobial activity against Staphylococcus aureus ATCC 29213 at 400 ug after 18 hrs by disc-diffusion method; type: functional; conditions: ATCC 29213, 18 h, read-out: IZ; procedure, shortened: as §2
[10] = test system: Staphylococcus epidermidis; experiment: Antimicrobial activity against Staphylococcus epidermidis ATCC 12228 at 400 ug after 18 hrs by disc-diffusion method; type: functional; conditions: ATCC 12228, 18 h, read-out: IZ; procedure, shortened: as §2
[11] = test system: Bacillus cereus; experiment: Antimicrobial activity against Bacillus cereus ATCC 11778 at 400 ug after 18 hrs by disc-diffusion method; type: functional; conditions: ATCC 11778, 18 h, read-out: IZ; procedure, shortened: as §2
[12] = test system: Enterococcus hirae; experiment: Antimicrobial activity against Enterococcus hirae ATCC 10541 at 400 ug after 18 hrs by disc-diffusion method; type: functional; conditions: ATCC 10541, 18 h, read-out: IZ; procedure, shortened: as §2
[13] = test system: Enterococcus faecalis; experiment: Antimicrobial activity against Enterococcus faecalis ATCC 29212 at 400 ug after 18 hrs by disc-diffusion method; type: functional; procedure, shortened: as §2
[14] = test system: Micrococcus luteus; experiment: Antimicrobial activity against Micrococcus luteus ATCC 10240 at 400 ug after 18 hrs by disc-diffusion method; type: functional; conditions: ATCC 10240, 18 h, read-out: IZ; procedure, shortened: as §2
[15] = test system: Proteus vulgaris; experiment: Antimicrobial activity against Proteus vulgaris NCTC 4635 at 400 ug after 18 hrs by disc-diffusion method; type: functional; procedure, shortened: as §2
[16] = test system: Staphylococcus aureus; experiment: Antimicrobial activity against Staphylococcus aureus ATCC 6538 after 18 hrs by twofold serial microdilution method; type: functional; conditions: ATCC 6538, 18 h
[17] = test system: Staphylococcus aureus; experiment: Antimicrobial activity against Staphylococcus aureus ATCC 29213 after 18 hrs by twofold serial microdilution method; type: functional; conditions: ATCC 29213, 18 h
[18] = test system: Staphylococcus aureus; experiment: Antimicrobial activity against hospital methicillin-resistant Staphylococcus aureus 81/05 after 18 hrs by twofold serial microdilution method; type: functional; conditions: 81/05, 18 h
Procedure, shortened: (§3)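 Twofold serial microdilution in Mueller-Hinton broth. Compound stock was made in DMSO and diluted in sterile water. Tested range was 0.125–512 µg/mL. Final inoculum was 10^5 CFU/mL. Plates were incubated 18 h at 35 °C. MIC is the lowest concentration preventing visible growth.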

[19] = test system: Staphylococcus aureus; experiment: Antimicrobial activity against hospital methicillin-resistant Staphylococcus aureus 522/11 after 18 hrs by twofold serial microdilution method; type: functional; conditions: 522/11, 18 h; procedure, shortened: as §3
[20] = test system: Staphylococcus aureus; experiment: Antimicrobial activity against hospital methicillin-resistant Staphylococcus aureus 573/11 after 18 hrs by twofold serial microdilution method; type: functional; conditions: 573/11, 18 h; procedure, shortened: as §3
[21] = test system: Staphylococcus epidermidis; experiment: Antimicrobial activity against hospital methicillin-resistant Staphylococcus epidermidis 24/04 after 18 hrs by twofold serial microdilution method; type: functional; conditions: 24/04, 18 h; procedure, shortened: as §3
[22] = test system: Staphylococcus aureus; experiment: Ratio of ciprofloxacin MIC to compound MIC for hospital methicillin-resistant Staphylococcus aureus 53/05 after 18 hrs by twofold serial microdilution method; type: functional
Procedure, shortened: (§4)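 Ratio of MICs for ciprofloxacin and test agent, each from twofold serial broth microdilution in Mueller-Hinton broth following CLSI guidelines. DMSO stock was diluted in sterile water to 0.125–512 µg/mL, with a final inoculum of 10^5 CFU/mL.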

[23] = test system: Staphylococcus aureus; experiment: Ratio of ciprofloxacin MIC to compound MIC for hospital methicillin-resistant Staphylococcus aureus 80/05 after 18 hrs by twofold serial microdilution method; type: functional; procedure, shortened: as §4
[24] = test system: Staphylococcus aureus; experiment: Ratio of ciprofloxacin MIC to compound MIC for hospital methicillin-resistant Staphylococcus aureus 573/11 after 18 hrs by twofold serial microdilution method; type: functional; procedure, shortened: as §4
[25] = test system: Staphylococcus epidermidis; experiment: Ratio of ciprofloxacin MIC to compound MIC for hospital methicillin-resistant Staphylococcus epidermidis 24/04 after 18 hrs by twofold serial microdilution method; type: functional
[26] = test system: Staphylococcus epidermidis; experiment: Ratio of ciprofloxacin MIC to compound MIC for hospital methicillin-resistant Staphylococcus epidermidis 31/04 after 18 hrs by twofold serial microdilution method; type: functional; procedure, shortened: as §4
[27] = test system: Staphylococcus epidermidis; experiment: Ratio of ciprofloxacin MIC to compound MIC for hospital methicillin-resistant Staphylococcus epidermidis 76/04 after 18 hrs by twofold serial microdilution method; type: functional; procedure, shortened: as §4
[28] = test system: Mycobacterium tuberculosis; experiment: Antimycobacterial activity against Mycobacterium tuberculosis H37Rv ATCC 25618; type: functional
Procedure, shortened: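 Classical test-tube successive-dilution method in Youmans' modification of Proskauer and Beck liquid medium with 10% bovine serum. Inoculum came from 14-day cultures. DMSO stock was 10 mg/mL, diluted geometrically in medium. Tubes were incubated at 37 °C. Concentrations tested were 3.1, 6.2, 12.5, 25, 50 and 100 µg/ml. MIC is the minimum concentration inhibiting growth relative to compound-free tubes.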

Compound: FC(F)(F)c1cccc(NC(=S)NCCc2ccccc2)c1
- EC50 [1]: > 48 µM
- CC50 [2]: 29 µM
- CC50 [3]: 46 µM
- EC50 [4]: > 46 µM
- EC50 [5]: > 46 µM
- EC50 [6]: > 46 µM
- zone of inhibition at 400 µg/disc [7]: 15 mm
- zone of inhibition at 400 µg/disc [8]: 15 mm
- zone of inhibition at 400 µg/disc [9]: 15 mm
- zone of inhibition at 400 µg/disc [10]: 14 mm
- zone of inhibition at 400 µg/disc [11]: 16 mm
- zone of inhibition at 400 µg/disc [12]: 17 mm
- inhibition zone (IZ) [13]: inactive
- zone of inhibition at 400 µg/disc [14]: 15 mm
- inhibition zone (IZ) [15]: inactive
- MIC [16]: 8 µg/mL (≈ 24.7 µM)
- MIC [17]: 8 µg/mL (≈ 24.7 µM)
- MIC [18]: 16 µg/mL (≈ 49.3 µM)
- MIC [19]: 16 µg/mL (≈ 49.3 µM)
- MIC [20]: 16 µg/mL (≈ 49.3 µM)
- MIC [21]: 16 µg/mL (≈ 49.3 µM)
- Ratio [22]: 128
- Ratio [23]: 128
- Ratio [24]: 128
- Ratio [25]: 128
- Ratio [26]: 128
- Ratio [27]: 128
- MIC [28]: 50 µg/mL (≈ 154 µM)
